The values below come from ChEMBL document CHEMBL4024795, “G-Quadruplex Identification in the Genome of Protozoan Parasites Points to Naphthalene Diimide Ligands as New Antiparasitic Agents” (J Med Chem, 2018).

Data set [1] concerns Trypanosoma brucei brucei. Briefly: Antitrypanosomal activity against bloodstream form of Trypanosoma brucei brucei after 72 hrs by alamar blue assay. The class given is functional. Summed up: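 Bloodstream-form T. b. brucei single marker S427 (S16) in HMI-9 + 10% hiFBS, seeded at 1 × 10^4 per mL. Increasing compound concentrations for 72 h at 37 °C, 5% CO2. Proliferation by alamarBlue fluorescence (ex 550/em 590 nm).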
(In general: Alamar Blue is a resazurin reagent that responds to reducing activity.)

Data set [2] relates to Leishmania major. Briefly: Antileishmanial activity against Leishmania major MHOM/IL/80/Friedlin promastigotes after 72 hrs by MTT assay. It counts as functional. Summed up:
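L. major Friedlin promastigotes at 1 × 10^6 per mL, 72 h at 28 °C in modified RPMI-1640 + 10% hiFBS with increasing drug concentrations; proliferation by MTT, absorbance 540 nm.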
Background: Tetrazolium dyes change colour on reduction, which living cells bring about.

The subject of data set [3] is MRC5. Briefly: Cytotoxicity against human MRC5 cells assessed as cell growth inhibition after 72 hrs by MTT assay. Conditions: MRC5, 72 h. It counts as cell-based. Summed up:
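MRC5 cells in low-glucose DMEM + 10% hiFBS, seeded by trypsinization at 5000 cells/well with increasing compound concentrations. MTT read-out after 72 h at 37 °C. IC50 = 50% growth reduction versus untreated cells.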

Data set [4] concerns Plasmodium falciparum. Briefly: Antimalarial activity against erythrocyte stage of Plasmodium falciparum 3D7 preincubated for 48 hrs followed by [3H]-hypoxanthine addition measured after 18 hrs by liquid scintillation counting. It counts as functional. Summed up:
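P. falciparum 3D7-infected erythrocytes (1.5% hematocrit, 0.6% parasitemia) in RPMI 1640 + 10% AB human serum, DMSO ≤0.25% final. After 48 h at 37 °C, 0.6 μCi [3H]-hypoxanthine added for 18 h. Cells harvested onto glass-fibre filters and counted by scintillation, with uninfected-erythrocyte background subtracted. IC50 = 50% growth inhibition.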

Data set [5] in a line: Selectivity index, ratio of IC50 for human MRC5 cells to IC50 for Leishmania major MHOM/IL/80/Friedlin promastigotes. The class given is toxicity. To be noted: read-out: Ratio IC50. Summed up: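 SI is IC50(MRC-5)/IC50(parasite). L. major Friedlin promastigotes (1 × 10^6/mL) were exposed to increasing compound in modified RPMI-1640 + 10% hiFBS for 72 h at 28 °C, with MTT read at 540 nm. MRC5 cells (5000/well, low-glucose DMEM + 10% hiFBS) got increasing compound for 72 h at 37 °C, with MTT read-out. IC50 is versus untreated cells.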

Data set [6] in a line: Selectivity index, ratio of IC50 for human MRC5 cells to IC50 for bloodstream form of Trypanosoma brucei brucei. Conditions: read-out: Ratio IC50. The class given is toxicity. Summed up:
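Ratio of IC50 in MRC-5 to IC50 in parasite. Bloodstream-form T. b. brucei single-marker S427 (1 × 10^4/mL, HMI-9 + 10% hiFBS) was exposed to increasing compound for 72 h at 37 °C, 5% CO2, with alamarBlue fluorescence (ex 550/em 590).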

A short description of data set [7]: Selectivity index, ratio of IC50 for human MRC5 cells to IC50 for erythrocyte stage of Plasmodium falciparum 3D7. Conditions: read-out: Ratio IC50. The class given is toxicity.
Data set [8] is filed under the species Danio rerio. Briefly: Acute toxicity in AB zebrafish embryo assessed as no observed effect concentration with mortality score of >20% at 100 uM after 96 hrs post-fertlization. Conditions: in vivo. In a few lines: (§1)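 AB-strain embryos, with abnormal ones discarded, were placed 20 per condition at 3 hpf into compound dilutions in 0.1% DMSO/E3 (0.01, 0.1, 1, 10, 100 μM) and kept at 28.5 °C to 96 hpf. Mortality was scored and LC50 fitted by sigmoidal curve. NOEC/LOEC took >20% mortality as the effect. Controls were 0.1% DMSO (triplicate) and DEAB.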

Data set [9] in a line: (§2) Acute toxicity in AB zebrafish embryo assessed as mortality after 96 hrs post-fertlization. Conditions: AB, in vivo. Further details: species or system Danio rerio. Summed up: as §1
In data set [10] the test system is Trypanosoma brucei. Briefly: Binding affinity to Trypanosoma brucei FT-labeled EBR1 G-quadruplex DNA at 3 uM by circular dichroism spectroscopic analysis. In a few lines:
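EBR1-FT quadruplex at 3 μM in 10 mM lithium cacodylate pH 7.2 with 100 mM KCl, titrated with ligand (ratio 1:0 to 1:10). Spectra recorded at 25 °C in a 1 cm cell, average of three scans at 100 nm/min, 2 nm bandwidth.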
On the technique in general: Circular dichroism is the unequal absorption of left and right circularly polarised light.

Data set [11] can be described thus: Drug localization in Trypanosoma brucei nucleus at 5 uM after 30 mins by confocal microscopic analysis. The class given is ADME. Conditions: 0.5 h. In a few lines: (§3)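 T. brucei exposed to 5 μM compound in medium at 37 °C for 30 or 150 min. Fixed in 4% paraformaldehyde for 30 min, washed twice in cold PBS, then imaged by confocal microscopy using the compounds' intrinsic fluorescence.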

Data set [12] is described as follows: Drug localization in Trypanosoma brucei kinetoplast at 5 uM after 30 mins by confocal microscopic analysis. The class given is ADME. Conditions: 0.5 h. In a few lines: as §3
Data set [13] has as its system Trypanosoma brucei. Description: Drug localization in Trypanosoma brucei nucleus at 5 uM after 150 mins by confocal microscopic analysis. It counts as ADME. Conditions: 2.5 h. Summed up:
as §3

A short description of data set [14]: Drug localization in Trypanosoma brucei kinetoplast at 5 uM after 150 mins by confocal microscopic analysis. To be noted: 2.5 h. The class given is ADME. Summed up: as §3
For data set [15], the species on record is Danio rerio. Description: Acute toxicity in AB zebrafish embryo assessed as lowest observed effect concentration with mortality score of >20% at 100 uM after 96 hrs post-fertlization. Conditions: in vivo. In a few lines:
as §1

For data set [16], the species on record is Danio rerio. Described as §2. Conditions: in vivo, 96 h. In a few lines: as §1
Data set [17] relates to human telomeric hTel G-quadruplex DNA (Homo sapiens). Briefly: Binding affinity to FT-labeled human telomeric hTel G-quadruplex DNA assessed as change in melting temperature at 2 uM at pH 7.2 by FRET melting assay.

SMILES strings stand for the structures. Active and inactive are the calls of the source. The calls are words filed in the database; no cut-off is given here. A value given as a limit tells only on which side of the number the result lay.

By IC50 is commonly meant the point on the concentration scale where inhibition reaches its midpoint. On to `CN(C)c1ccc(Nc2c3ccc(NC(=O)CCN4CCCC4)cc3nc3cc(NC(=O)CCN4CCCC4)ccc23)cc1`, for which the IC50 stood at 5.51 µM in data set [1], 12.7 µM in data set [2], 8.33 µM in data set [3] and 9.7 µM in data set [4]. Also, the selectivity ratio is 0.7 in [5], 1.5 in data set [6] and 0.9 in data set [7].

In general, NOAEL refers to the highest tested level that showed no adverse finding. In general, LC50 refers to the concentration lethal to half of the exposed cells or organisms. Take `CN(C)CCCN1C(=O)c2ccc3c4c(c(NCc5cn([C@@H]6O[C@H](CO)[C@@H](O)[C@H](O)[C@H]6O)nn5)cc(c24)C1=O)C(=O)N(CCCN(C)C)C3=O`: the IC50 in data set [1] came to 0.024 µM; in [2], 0.244 µM; in data set [3], 1.15 µM; in data set [4], 1.35 µM. Moreover, the selectivity ratio in data set [7] amounted to 0.9. Also, the NOAEL in data set [8] is 100 µM. Further, the 50% lethal concentration (LC50) at 96 h in [9] was > 1000 µM.

In turn, `CCCCCCCCCCCCCCCCOP(=O)([O-])OCC[N+](C)(C)C` [MILTEFOSINE] registered an IC50 in [2] of 6.07 µM.

By ΔTm is commonly meant the shift of the melting midpoint relative to a reference. Take `CCCNc1cc2c3c(ccc4c3c1C(=O)N(CCCN(C)C)C4=O)C(=O)N(CCCN(C)C)C2=O`: the outcome in data set [10] was Active. Also, the IC50 in data set [2] was found to be 0.034 µM; in data set [3], 0.36 µM; in data set [4], 0.091 µM. Further, in data set [7], the selectivity ratio was 4. For the same compound, the Drug uptake entry in [11], in [12], in data set [13] and in data set [14] was “Active” in each case. In data set [8], the NOAEL turned out to be 100 µM. Moreover, the MTC in [15] is 1000 µM. Besides, the LC50 in data set [16] came out at 410 µM. Also, in data set [17], the ΔTm worked out at 19 °C.

As for `C[C@H]1O[C@@H](n2cc(CNc3cc4c5c(ccc6c5c3C(=O)N(CCCN(C)C)C6=O)C(=O)N(CCCN(C)C)C4=O)nn2)[C@H](O)[C@@H](O)[C@@H]1O`, the IC50 in data set [1] was determined as 0.017 µM; in [2], 0.184 µM; in data set [3] it was 0.91 µM; in data set [4], 0.225 µM. Also, the selectivity ratio in data set [5] was determined as 4.9; in [6], 53.5; in data set [7], 4. In addition, the NOAEL in data set [8] came to 100 µM. Besides, the LC50 in data set [16] worked out at 170 µM.

For `NCCOc1cc(C(=O)Nc2cc(OCCN)c3ccccc3n2)nc(C(=O)Nc2cc(OCCN)c3ccccc3n2)c1` [PYRIDOSTATIN], the IC50 in [1] was found to be 7.82 µM; in data set [2], 5 µM; in data set [3], 5.38 µM; in data set [4], 2.65 µM. In addition, the selectivity ratio in data set [5] worked out at 1.1; in data set [6] it was 0.7; in data set [7] it was 2.

`CN(C)CCCN1C(=O)c2ccc3c4c(c(NCc5cn(CCO[C@H]6O[C@H](CO)[C@@H](O)[C@H](O)[C@@H]6O)nn5)cc(c24)C1=O)C(=O)N(CCCN(C)C)C3=O`: the half-maximal inhibitory concentration (IC50) in data set [1] came to 0.021 µM; in data set [2] it was 0.306 µM; in [3], 0.81 µM; in [4], 0.18 µM. Also, the selectivity ratio is 2.6 in data set [5], 38.6 in data set [6] and 4.5 in [7]. In addition, the no-observed-adverse-effect level (NOAEL) in data set [8] was determined as 100 µM. Moreover, in data set [9], the LC50 at 96 h was > 1000 µM.

Turning to `C[n+]1ccc(-c2c3nc(c(-c4cc[n+](C)cc4)c4ccc([nH]4)c(-c4cc[n+](C)cc4)c4nc(c(-c5cc[n+](C)cc5)c5ccc2[nH]5)C=C4)C=C3)cc1`, the IC50 in data set [1] is > 10 µM; in [2], 20.8 µM; in [3] it was > 25 µM; in data set [4] it was > 25 µM. Moreover, in data set [5], the selectivity ratio was > 1.7.

As for `CC(=O)N[C@@H]1[C@@H](O)[C@H](O)[C@@H](CO)O[C@H]1n1cc(CNc2cc3c4c(ccc5c4c2C(=O)N(CCCN(C)C)C5=O)C(=O)N(CCCN(C)C)C3=O)nn1`, the concentration for half-maximal inhibition (IC50) in data set [1] is 0.089 µM; in data set [2], 1.04 µM; in data set [3], 0.51 µM; in data set [4], 0.36 µM. Also, the selectivity ratio in data set [5] is 0.5; in [6], 5.7; in [7], 1.4. The NOAEL in [8] was determined as 100 µM. Moreover, in [9], the LC50 at 96 h was > 1000 µM.

As to `CN(C)CCCN1C(=O)c2ccc3c4c(c(NCc5cn(CCO[C@@H]6O[C@H](CO)[C@@H](O)[C@H](O)[C@H]6O)nn5)cc(c24)C1=O)C(=O)N(CCCN(C)C)C3=O`, in data set [10], the result was Active. In addition, the figures for the IC50 in data set [2], in data set [3] and in data set [4] were 0.537 µM, 0.71 µM and 0.275 µM, respectively. Also, the selectivity ratio in data set [7] was found to be 2.6. The Drug uptake result in data set [11], in data set [12], in data set [13] and in data set [14] was “Active” in each case. Also, the NOAEL in [8] turned out to be 100 µM. For the same compound, the LC50 at 96 h in data set [9] was > 1000 µM. In addition, the shift in melting temperature (ΔTm) in [17] turned out to be 10 °C.
